From ChEMBL document CHEMBL4825713, “Promising Non-cytotoxic Monosubstituted Chalcones to Target Monoamine Oxidase-B” (ACS Med Chem Lett, 2021)

Assays:
[1] = biological target: T1, Amine oxidase [flavin-containing] B (Homo sapiens, UniProt P27338); test: Reversible inhibition of recombinant human MAO-B using kynuramine as substrate at 4 times Ki incubated for 20 mins
T1 sequence (P27338 whole entry): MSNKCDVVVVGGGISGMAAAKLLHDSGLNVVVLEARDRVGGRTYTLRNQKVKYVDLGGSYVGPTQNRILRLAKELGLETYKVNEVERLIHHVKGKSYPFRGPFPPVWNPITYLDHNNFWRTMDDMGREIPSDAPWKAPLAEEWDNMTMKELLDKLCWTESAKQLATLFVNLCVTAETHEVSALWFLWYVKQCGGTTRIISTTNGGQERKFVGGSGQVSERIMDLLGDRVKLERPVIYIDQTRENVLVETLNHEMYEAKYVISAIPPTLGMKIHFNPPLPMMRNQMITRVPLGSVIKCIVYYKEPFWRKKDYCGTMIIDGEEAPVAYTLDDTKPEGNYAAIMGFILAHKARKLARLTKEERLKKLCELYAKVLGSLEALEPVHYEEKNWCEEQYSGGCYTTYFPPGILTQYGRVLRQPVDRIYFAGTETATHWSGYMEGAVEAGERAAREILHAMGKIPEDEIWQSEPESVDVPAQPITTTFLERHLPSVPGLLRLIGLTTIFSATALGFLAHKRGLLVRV

[2] = biological target: T1, Amine oxidase [flavin-containing] B; test: Competitive inhibition of recombinant human MAO-B expressed in baculovirus infected BTI cells using varying concentration of kynuramine as substrate at 5 to 40 nM by Lineweaver-burk plot analysis; settings: dose 5-40 nM
Procedure, shortened: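 Initial velocities of human recombinant MAO-B measured at varied kynuramine concentrations, without inhibitor and with inhibitor at 5–40 nM. Data plotted as Lineweaver–Burk double reciprocals (1/v0 vs 1/[S]). Inhibition mode assigned from which intercept changes, x-intercept (−1/Km) versus y-intercept (1/Vmax). Mean ± SD of three independent experiments.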

Row | inhibition (INH) [1] | inhibition (INH) [2] | Compound
1 | Active | – | O=C(/C=C/c1ccccc1[N+](=O)[O-])c1ccccc1
2 | Active | Active | O=C(/C=C/c1ccccc1)c1cccc(C(F)(F)F)c1
3 | Active | – | O=C(/C=C/c1ccccc1)c1ccc(C(F)(F)F)cc1
